Data: ChEMBL document CHEMBL1130025, “Dihydro(alkylthio)(naphthylmethyl)oxopyrimidines: novel non-nucleoside reverse transcriptase inhibitors of the S-DABO series” (J Med Chem, 1997)

Tests used:
MT4 [1] = assay: Dose required to reduce the viability of mock-infected cells by 50%; format: functional; conditions: Homo sapiens
Summary of the method: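 Mock-infected MT-4 cells (1×10^4 per well) were exposed to compound dilutions in parallel with the antiviral assay. After 4 days at 37 °C, viability was measured by MTT. CC50 is the dose reducing viable cell number by 50%.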

MT4 [2] = assay: Dose required to achieve 50% protection of MT-4 cells from the HIV-1 induced cytopathogenicity in HIV-1 infected MT-4 cells; conditions: Homo sapiens
[3] = system: Human immunodeficiency virus type 1; assay: Selectivity index is the ratio of CC50 to EC50; conditions: Human immunodeficiency virus 1
[4] = target: Human immunodeficiency virus type 1 reverse transcriptase (Human immunodeficiency virus 1, UniProt Q72547); assay: Compound concentration required to inhibit the HIV-1 recombinant Reverse transcriptase (rRT) activity by 50%.
C8166 = assay: Ability to inhibit HIV-2 multiplication in acutely infected C8166 cells; format: functional, cell-based; conditions: Homo sapiens
Summary of the method: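 C8166 cells (1×10^4 per well) in RPMI 1640 with 10% FCS were infected with 1000 CCID50 of HIV-2 ROD, alongside serial compound dilutions from DMSO stock. After 5 days at 37 °C, viable cells were counted by MTT. EC50 is the dose giving 50% protection from virus-induced cytopathicity. Data are means of three experiments.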

MT4 [5] = assay: Inhibitory activity against resistant HIV-1 strain NevR was determined.; format: functional, cell-based; conditions: Homo sapiens
MT4 [6] = assay: Inhibitory activity against resistant HIV-1 strain MC639r was determined.; format: functional, cell-based; conditions: Homo sapiens
H9 = assay: Ability to inhibit HIV-1 multiplication in chronically infected H9/IIIB cells; format: functional, cell-based; conditions: Homo sapiens
Summary of the method: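 Value taken as compound dose lowering infectious HIV-1 titer by 1 log in chronically infected H9/IIIB cells. Titer was read in C8166 cells by limiting dilution (1:2, 4 replica wells per dilution), with light-microscope scoring of cytopathicity after 4 days, expressed as CCID50/mL. Data are means of three separate experiments.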

SMILES	CC50 (MT4 [1])	EC50 (MT4 [2])	Ratio [3]	also measured
CCC(C)Sc1nc(O)cc(-c2ccccc2)n1 (centres undefined)	> 300 µM	> 300 µM	–	–
Cc1cccc(Cc2nc(SC3CCCCC3)n(C)c(=O)c2C)c1	44 µM	> 44 µM	–	–
Cc1cccc(Cc2nc(SC3CCCC3)nc(O)c2C)c1	> 300 µM	–	> 500	–
Cc1c(O)nc(S)nc1CSc1ccccc1	> 300 µM	> 300 µM	–	–
CCCCCCCCCCCSc1nc(O)cc(Cc2cccc3ccccc23)n1	> 300 µM	> 300 µM	–	–
CCC(C)Sc1nc(COc2ccccc2)c(C)c(=O)[nH]1 (centres undefined)	–	–	–	IC50 [4]: > 100 µM
Cc1c(O)nc(SC2CCCCC2)nc1CSc1ccccc1	> 300 µM	150 µM	> 2	–
CCC(C)Sc1nc(O)c(C)c(CSc2ccccc2)n1 (centres undefined)	75 µM	23 µM	3.3	–
CCC(C)Sc1nc(O)cc(CCc2ccccc2)n1 (centres undefined)	180 µM	125 µM	1.4	–
Oc1cc(CCc2ccccc2)nc(SC2CCCCC2)n1	133 µM	68 µM	1.9	–
CCC(CC)Sc1nc(O)cc(Cc2cccc3ccccc23)n1	200 µM	4 µM	50	–
CCCc1cc(O)nc(SC2CCCCC2)n1	210 µM	> 210 µM	–	–
Cc1c(O)nc(SC2CCCC2)nc1Cc1ccc2ccccc2c1	> 300 µM	15 µM	> 20	–
CCC(C)Sc1nc(O)cc(CSc2ccccc2)n1 (centres undefined)	288 µM	53 µM	5.4	–
CCC(C)Sc1nc(O)c(C)c(CCc2ccccc2)n1 (centres undefined)	105 µM	18 µM	6	–
CCCC(C)Sc1nc(O)cc(Cc2cccc3ccccc23)n1 (centres undefined)	158 µM	4.6 µM	34	–
Cc1ccnc2c1NC(=O)c1cccnc1N2C1CC1 [NEVIRAPINE]	> 300 µM	0.25 µM	–	EC50 (C8166): > 100 µM; EC50 (MT4 [5]): > 100 µM; EC50 (MT4 [6]): 0.31 µM; EC50 (H9): > 100 µM
Cc1c(O)nc(S)nc1COc1ccccc1	> 300 µM	> 300 µM	–	–
Cc1c(O)nc(SC2CCCCC2)nc1CCc1ccccc1	> 300 µM	27 µM	> 11	–
CCC(C)Sc1nc(Cc2cccc3ccccc23)c(C)c(=O)[nH]1 (centres undefined)	–	–	–	IC50 [4]: 22.5 µM
Cc1cccc(Cc2nc(SC3CCCCC3)nc(N)c2C)c1	> 200 µM	> 200 µM	–	–
CCC(C)Sc1nc(C)c(Cc2ccccc2)c(O)n1 (centres undefined)	> 300 µM	> 300 µM	–	–

SMILES	CC50 (MT4 [1])	EC50 (MT4 [2])	Ratio [3]	also measured
Cc1c(O)nc(SC2CCCCC2)nc1COc1ccccc1	> 300 µM	22 µM	> 14	–
Oc1cc(Cc2cccc3ccccc23)nc(SC2CCCCCC2)n1	> 300 µM	3 µM	> 100	–
Cc1c(O)nc(S)nc1CCc1ccccc1	> 300 µM	> 300 µM	–	–
Cc1c(O)nc(SC2CCCC2)nc1CSc1ccccc1	> 300 µM	150 µM	> 2	–
CCC(C)Sc1nc(O)cc(COc2ccccc2)n1 (centres undefined)	> 300 µM	52 µM	> 6	–
Cc1c(Cc2cccc3ccccc23)nc(SC2CCCC2)[nH]c1=O	–	–	–	IC50 [4]: 45 µM
Cc1cccc(Cc2nc(SC3CCCCC3)ncc2C)c1	128 µM	> 128 µM	–	–
CCC(C)Sc1nc(O)c(C)c(-c2ccccc2)n1 (centres undefined)	126 µM	> 126 µM	–	–
Cc1c(O)nc(S)nc1Cc1cccc2ccccc12	145 µM	> 145 µM	–	–
Cc1c(O)nc(SC2CCCCC2)nc1Cc1ccc2ccccc2c1	> 300 µM	125 µM	> 2.4	–
Cc1c(O)nc(SC2CCCCC2)nc1-c1ccccc1	> 300 µM	> 300 µM	–	–
CCCc1cc(O)nc(SC(C)CC)n1 (centres undefined)	246 µM	> 246 µM	–	–
Oc1cc(-c2ccccc2)nc(SC2CCCCC2)n1	> 300 µM	> 300 µM	–	–
Oc1cc(CSc2ccccc2)nc(SC2CCCCC2)n1	> 300 µM	32 µM	> 9.4	–
Cc1cccc(Cc2nc(SC3CCCCC3)nc(S)c2C)c1	176 µM	14.6 µM	12	–
Oc1cc(COc2ccccc2)nc(SC2CCCCC2)n1	> 300 µM	> 300 µM	–	–
Cc1c(O)nc(S)nc1Cc1ccc2ccccc2c1	91 µM	> 91 µM	–	–
Oc1cc(Cc2cccc3ccccc23)nc(S)n1	> 300 µM	> 300 µM	–	–
Oc1cc(Cc2cccc3ccccc23)nc(SCc2ccccc2)n1	> 300 µM	12.6 µM	> 24	–
Cc1c(O)nc(SC2CCCC2)nc1-c1ccccc1	175 µM	> 175 µM	–	–
CCC(C)Sc1nc(O)c(C)c(Cc2cccc(C)c2)n1 (centres undefined)	100 µM	–	100	–
CC(C)Sc1nc(O)cc(Cc2cccc3ccccc23)n1	> 300 µM	1 µM	> 300	–

SMILES	CC50 (MT4 [1])	EC50 (MT4 [2])	Ratio [3]	also measured
Cc1c(O)nc(SC2CCCC2)nc1CCc1ccccc1	> 300 µM	19 µM	> 16	–
O=c1cc(Cc2cccc3ccccc23)nc(SC2CCCC2)[nH]1	–	–	–	IC50 [4]: 48.7 µM
Cc1nc(SC2CCCC2)nc(O)c1Cc1ccccc1	> 300 µM	> 300 µM	–	–
Cc1c(O)nc(SC2CCCCC2)nc1Cc1cccc2ccccc12	> 300 µM	63 µM	> 4.7	–
Oc1cc(CSc2ccccc2)nc(SC2CCCC2)n1	300 µM	66 µM	4.5	–
Oc1cc(Cc2ccc3ccccc3c2)nc(SC2CCCC2)n1	> 300 µM	3.7 µM	> 8.1	–
Oc1cc(COc2ccccc2)nc(S)n1	> 300 µM	> 300 µM	–	–
Oc1cc(COc2ccccc2)nc(SC2CCCC2)n1	> 300 µM	148 µM	> 2	–
Oc1cc(Cc2cccc3ccccc23)nc(SC2CCCCC2)n1	> 300 µM	3.1 µM	> 96	–
CCC(C)Sc1nc(SC2CCCCC2)nc(Cc2cccc(C)c2)c1C (centres undefined)	> 300 µM	> 300 µM	–	–
Cc1cccc(Cc2nc(SC3CCCCC3)nc(Cl)c2C)c1	133 µM	> 133 µM	–	–
Cc1c(O)nc(SC2CCCC2)nc1COc1ccccc1	> 300 µM	24 µM	> 13	–
Oc1cc(CSc2ccccc2)nc(S)n1	> 300 µM	> 300 µM	–	–
Oc1cc(-c2ccccc2)nc(SC2CCCC2)n1	> 300 µM	> 300 µM	–	–
CCC(C)Sc1nc(Cc2ccc3ccccc3c2)c(C)c(=O)[nH]1 (centres undefined)	–	–	–	IC50 [4]: 29.7 µM
Oc1cc(CCc2ccccc2)nc(SC2CCCC2)n1	112 µM	81.5 µM	1.4	–
COc1nc(SC2CCCCC2)nc(Cc2cccc(C)c2)c1C	> 300 µM	> 300 µM	–	–
Cc1cccc(Cc2nc(SC3CCCCC3)nc(N/N=C(/N)S)c2C)c1	24 µM	> 24 µM	–	–
Oc1cc(Cc2ccc3ccccc3c2)nc(S)n1	> 300 µM	> 300 µM	–	–
Cc1nc(SC2CCCCC2)nc(O)c1Cc1ccccc1	> 300 µM	> 300 µM	–	–
